SMILES strings stand for the structures. ≈ marks a conversion by molar mass, not a printed value. Calls of active or inactive are those of the source. The rule behind the calls is not given here.

The subject of experiment [1] is Micrococcus luteus. Put plainly: Antibacterial activity against Micrococcus luteus MTCC 2470 at 20 ug/ml after 24 hrs by disk diffusion method. To be noted: MTCC 2470, 24 h, read-out: IZ. Format: functional. (In agar diffusion tests the substance spreads into inoculated agar from a disc or well.)
Experiment [2] has as its system Staphylococcus. Put plainly: Antibacterial activity against Staphylococcus MLS-16 MTCC 2940 at 20 ug/ml after 24 hrs by disk diffusion method. Format: functional. To be noted: MLS-16 MTCC 2940, 24 h, read-out: IZ.
For experiment [3], the system named is Bacillus subtilis. Put plainly: Antibacterial activity against Bacillus subtilis MTCC 121 at 20 ug/ml after 24 hrs by disk diffusion method. Format: functional. The settings on record: MTCC 121, 24 h, read-out: IZ.
The test system of experiment [4] is Staphylococcus. Put plainly: Antibacterial activity against Staphylococcus MLS-16 MTCC 2940 after 24 hrs by agar dilution method. Format: functional. The settings on record: MLS-16 MTCC 2940, 24 h. For orientation: In agar dilution, organisms are placed on agar that contains the substance at set levels.
The test system of experiment [5] is Micrococcus luteus. Put plainly: Antibacterial activity against Micrococcus luteus MTCC 2470 after 24 hrs by agar dilution method. Format: functional. The settings on record: MTCC 2470, 24 h.
Experiment [6] has as its system Bacillus subtilis. Put plainly: Antibacterial activity against Bacillus subtilis MTCC 121 after 24 hrs by agar dilution method. Format: functional. The settings on record: MTCC 121, 24 h.
For experiment [7], the system named is Staphylococcus aureus. Put plainly: Antibacterial activity against Staphylococcus aureus MTCC 96 at 20 ug/ml after 24 hrs by disk diffusion method. Format: functional. The settings on record: MTCC 96, 24 h, read-out: IZ.
Experiment [8] relates to Pseudomonas aeruginosa. Put plainly: Antibacterial activity against Pseudomonas aeruginosa MTCC 2453 at 20 ug/ml after 24 hrs by disk diffusion method. Format: functional. To be noted: MTCC 2453, 24 h, read-out: IZ.
Experiment [9] relates to Staphylococcus aureus. Put plainly: Antibacterial activity against Staphylococcus aureus MTCC 96 after 24 hrs by agar dilution method. Format: functional. The settings on record: MTCC 96, 24 h.
Experiment [10] deals with Escherichia coli. Put plainly: Antibacterial activity against Escherichia coli MTCC 739 at 80 ug/ml after 24 hrs by agar dilution method. Format: functional, organism-based.
The subject of experiment [11] is Candida albicans. Put plainly: Antifungal activity against Candida albicans MTCC 3017 after 48 hrs by agar dilution method. Format: functional. The settings on record: MTCC 3017, 48 h. The method in brief: (§1)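 Same disk/dilution format as the antibacterial assay, on potato dextrose agar (39 g/L). Compounds were from DMSO stock, loaded at 1 to 80 per disk, in triplicate. Plates were incubated at 28 ± 2 °C for 48 h. MIC was the lowest amount that arrested growth. Equivalent DMSO served as solvent control.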

Experiment [12] relates to Candida albicans. Put plainly: Antifungal activity against Candida albicans MTCC 3017 at 20 ug/ml after 24 hrs by disk diffusion method. The settings on record: MTCC 3017, 24 h, read-out: IZ. Format: functional.
Experiment [13] deals with Pseudomonas aeruginosa. Put plainly: Antibacterial activity against Pseudomonas aeruginosa MTCC 2453 after 24 hrs by agar dilution method. Format: functional. To be noted: MTCC 2453, 24 h.
For experiment [14], the system named is Raoultella planticola. Put plainly: Antibacterial activity against Klebsiella planticola MTCC 530 at 80 ug/ml after 24 hrs by agar dilution method. Format: functional, organism-based.
Experiment [15] has as its system Mycobacterium tuberculosis. Put plainly: Antibacterial activity against Mycobacterium tuberculosis H37Rv at 32 ug/ml […] by agar dilution method. Format: functional, organism-based.
Experiment [16] has as its system Bacillus subtilis. Put plainly: Antibacterial activity against Bacillus subtilis MTCC 121 at 80 ug/ml after 24 hrs by agar dilution method. Format: functional, organism-based.
The subject of experiment [17] is Micrococcus luteus. Put plainly: Antibacterial activity against Micrococcus luteus MTCC 2470 at 80 ug/ml after 24 hrs by agar dilution method. Format: functional, organism-based.
The subject of experiment [18] is Staphylococcus aureus. Put plainly: Antibacterial activity against Staphylococcus aureus MTCC 96 at 80 ug/ml after 24 hrs by agar dilution method. Format: functional, organism-based.
Experiment [19] deals with Pseudomonas aeruginosa. Put plainly: Antibacterial activity against Pseudomonas aeruginosa MTCC 2453 at 80 ug/ml after 24 hrs by agar dilution method. Format: functional, organism-based.
Experiment [20] deals with Candida albicans. Put plainly: Antifungal activity against Candida albicans MTCC 3017 at 80 ug/ml after 48 hrs by agar dilution method. Format: functional, organism-based. The method in brief:
as §1

Experiment [21] has as its system Staphylococcus. Put plainly: Antibacterial activity against Staphylococcus MLS-16 MTCC 2940 at 80 ug/ml after 24 hrs by agar dilution method. Format: functional, organism-based.
Experiment [22] relates to Mycobacterium tuberculosis. Put plainly: Antibacterial activity against Mycobacterium tuberculosis H37Rv after 2 to 3 weeks by broth microdilution method. Format: functional. The method in brief:
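M. tuberculosis H37Rv, first screened at a single concentration of 32 in triplicate in a microtiter plate (microplate dilution assay). Compounds active in this screen were then taken to MIC determination by broth microdilution. Compounds were dissolved in DMSO.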
In general terms: Dilution methods test growth across graded concentrations, often in twofold steps.

For `CC(=O)NC[C@H]1CN(c2ccc(N3CCOCC3)c(F)c2)C(=O)O1` [LINEZOLID], the zone of inhibition at 20 µg/mL in [1] stood at 20 mm; in [2] it was 18 mm; in experiment [3], 10 mm; in experiment [7] it was 28 mm; in experiment [8], 12 mm. Also, the minimum inhibitory concentration (MIC) (usually the lowest concentration found to suppress growth) was determined as 1.5 µg/mL (≈ 4.45 µM) in experiment [4], 1 µg/mL (≈ 2.96 µM) in experiment [5], 1.5 µg/mL (≈ 4.45 µM) in [6] and 1.5 µg/mL (≈ 4.45 µM) in experiment [9].

`O=C1O[C@@H](CNS(=O)(=O)c2ccc(F)cc2)CN1c1ccc(N2CCSCC2)c(F)c1`: the result in [10], in experiment [14] and in experiment [15] was inactive. The zone of inhibition at 20 µg/mL in [1] was found to be 14 mm; in experiment [2], 17 mm; in experiment [3], 23 mm; in experiment [12], 16 mm; in experiment [7], 18 mm; in experiment [8], 17 mm. In addition, the minimum inhibitory concentration (MIC) in experiment [11] was found to be 10 µg/mL (≈ 21.3 µM); in experiment [4] it was 10 µg/mL (≈ 21.3 µM); in experiment [13] it was 10 µg/mL (≈ 21.3 µM); in [5], 10 µg/mL (≈ 21.3 µM); in [6] it was 8 µg/mL (≈ 17 µM); in experiment [9], 10 µg/mL (≈ 21.3 µM).

As to `O=C1O[C@@H](CNS(=O)(=O)c2ccc(Oc3ccccc3)cc2)CN1c1ccc(N2CCSCC2)c(F)c1`, the outcome in [10], in [16], in experiment [14], in experiment [15] and in [17] was inactive. The minimum inhibitory concentration (MIC) in experiment [11] was 20 µg/mL (≈ 36.8 µM); in experiment [4] it was 8 µg/mL (≈ 14.7 µM); in experiment [13], 20 µg/mL (≈ 36.8 µM); in [9], 8 µg/mL (≈ 14.7 µM).

As for `O=C1O[C@@H](CNS(=O)(=O)c2ccc(F)cc2)CN1c1ccc(N2CCNCC2)c(F)c1`, the outcome in experiment [10] and in experiment [14] was inactive. Moreover, the zone of inhibition at 20 µg/mL in [1] was 14 mm; in experiment [2], 17 mm; in experiment [3], 20 mm; in experiment [12], 16 mm; in experiment [7] it was 17 mm; in [8], 18 mm. Moreover, the MIC in [11] turned out to be 8 µg/mL (≈ 17.7 µM); in [4], 8 µg/mL (≈ 17.7 µM); in experiment [13], 4 µg/mL (≈ 8.84 µM); in experiment [5], 4 µg/mL (≈ 8.84 µM); in experiment [6] it was 10 µg/mL (≈ 22.1 µM); in experiment [9], 8 µg/mL (≈ 17.7 µM).

With `O=C1O[C@@H](CNS(=O)(=O)c2cc(S(=O)(=O)c3ccccc3)cs2)CN1c1ccc(N2CCOCC2)c(F)c1`, the result in experiment [10], in [16], in [18], in experiment [19], in experiment [20] and in experiment [14] was inactive. The result in [15], in [17] and in experiment [21] was inactive.

`O=C1O[C@@H](CNS(=O)(=O)c2ccc(F)cc2Cl)CN1c1ccc(N2CCOCC2)c(F)c1`: the result in experiment [10], in experiment [19], in experiment [20], in experiment [14], in experiment [15] and in experiment [17] was inactive. Besides, the figures for the minimum inhibitory concentration (MIC) in experiment [4], in experiment [6] and in [9] were 20 µg/mL (≈ 41 µM), 8 µg/mL (≈ 16.4 µM) and 20 µg/mL (≈ 41 µM), respectively.

As to `O=C1O[C@@H](CNS(=O)(=O)c2cccs2)CN1c1ccc(N2CCOCC2)c(F)c1`, the result in experiment [10], in [14] and in experiment [15] was inactive. Besides, the zone of inhibition at 20 µg/mL came out at 15 mm in [1]; 18 mm in experiment [2]; 20 mm in [3]; 18 mm in [12]; 20 mm in experiment [7]; 19 mm in experiment [8]. In addition, the MIC in [11] turned out to be 4 µg/mL (≈ 9.06 µM); in [4], 4 µg/mL (≈ 9.06 µM); in experiment [13] it was 4 µg/mL (≈ 9.06 µM); in [5], 6 µg/mL (≈ 13.6 µM); in experiment [6] it was 4 µg/mL (≈ 9.06 µM); in experiment [9], 4 µg/mL (≈ 9.06 µM).

With `O=C1O[C@@H](CNS(=O)(=O)c2cccc(Cl)c2)CN1c1ccc(N2CCSCC2)c(F)c1`, the result in experiment [10], in experiment [18], in experiment [20], in experiment [14], in experiment [15] and in experiment [17] was inactive. In experiment [21], the result was inactive. In addition, the MIC in experiment [13] came to 10 µg/mL (≈ 20.6 µM); in experiment [6], 20 µg/mL (≈ 41.2 µM).

With `O=C1O[C@@H](CNS(=O)(=O)c2ccc(C(F)(F)F)cc2)CN1c1ccc(N2CCNCC2)c(F)c1`, the result in [10] and in experiment [14] was inactive. The zone of inhibition at 20 µg/mL came to 13 mm in [1]; 15 mm in experiment [2]; 16 mm in experiment [3]; 15 mm in [12]; 17 mm in experiment [7]; 16 mm in [8]. Besides, the minimum inhibitory concentration (MIC) is 10 µg/mL (≈ 19.9 µM) in experiment [11]; 6 µg/mL (≈ 11.9 µM) in experiment [4]; 8 µg/mL (≈ 15.9 µM) in experiment [13]; 8 µg/mL (≈ 15.9 µM) in [5]; 8 µg/mL (≈ 15.9 µM) in experiment [6]; 6 µg/mL (≈ 11.9 µM) in experiment [9].

With `O=C1O[C@@H](CNS(=O)(=O)c2ccc(F)cc2)CN1c1ccc(N2CCOCC2)c(F)c1`, the MIC was found to be 10 µg/mL (≈ 22.1 µM) in experiment [11]; 1 µg/mL (≈ 2.21 µM) in [22]; 10 µg/mL (≈ 22.1 µM) in experiment [4]; 10 µg/mL (≈ 22.1 µM) in experiment [13]; 10 µg/mL (≈ 22.1 µM) in experiment [6]. Further, in experiment [17], the outcome was inactive.

These data come from ChEMBL document CHEMBL2331333, “Synthesis, biological evaluation of new oxazolidino-sulfonamides as potential antimicrobial agents” (2013).
